Data set [1] relates to Cryptosporidium parvum. Description: Antiparasitic activity against Cryptosporidium parvum SPL infected in human HCT8 cells incubated for 48 hrs by FITC/DAPI staining based fluorescence assay. In kind it is functional, organism-based. As to conditions: HCT-8, 48 h. The procedure, abridged: (§1)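 HCT-8 cells seeded at 2750 cells/well and dosed 24 h later with pure compounds (11-point 1:3 serial dilution, final top 25 μM), then infected with excysted oocysts at 3125 oocysts/well. Incubated 48 h at 37 °C, 5% CO2, then fixed in 4% paraformaldehyde. Parasites stained with FITC-Vicia villosa lectin and host nuclei with DAPI, imaged at 10×. Parasite spot counts and host nuclei counts taken relative to DMSO-treated wells.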

Another data set has as its system HCT-8. Kind of data set: Cytotoxicity against human HCT8 cells. In kind it is cell-based. The procedure, abridged:
as §1

Data set [2] relates to Cryptosporidium parvum. Kind of data set: Antiparasitic activity against Cryptosporidium parvum BGF infected in human HCT8 cells incubated for 48 hrs by FITC/DAPI staining based fluorescence assay. Format: functional, organism-based. As to conditions: HCT-8, 48 h. The procedure, abridged:
as §1

Data set [3] is described as follows: Cytotoxicity against human HEK293T cells assessed as decrease in cell viability after 72 hrs by CellTiter-Glo reagent based luminescence assay. The arrangement: species or system HEK-293T. The procedure, abridged: (§2)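 Compounds prespotted as a 1:3 dilution series, top 40 μM. Cells seeded at 375 cells/well for HEK293T and 700 cells/well for HepG2, then incubated 72 h at 37 °C, 5% CO2. Viability read as CellTiter-Glo luminescence, normalized to DMSO- and puromycin-treated wells. CC50 obtained from a four-parameter nonlinear regression fit.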
Background: Cellular ATP, detected with luciferase, serves as a proxy for viable cell number.

Data set [4] can be described thus: Cytotoxicity against human HepG2 cells assessed as decrease in cell viability after 72 hrs by CellTiter-Glo reagent based luminescence assay. The procedure, abridged: as §2

SMILES strings stand for the structures.

One may read the EC50 as the concentration that produces a half-maximal response. The low end stands for higher potency in that assay, the high end for lower potency in that assay. As a reminder, the CC50 is the concentration at which the toxic effect on the cells reaches its halfway point. Consider `O=c1[nH]c(=O)n([C@H]2C[C@H](O)[C@@H](CO)O2)cc1F` [FLOXURIDINE], for which the EC50 is 0.005 µM with Cryptosporidium parvum [1], 0.015 to 0.038 µM with HCT-8 and 0.0096 µM with Cryptosporidium parvum [2]. Besides, the 50% cytotoxic concentration (CC50) at 72 h in data set [3] worked out at 0.0084 µM; in data set [4], 0.0076 µM.
For the molecule `COC(=O)[C@H]1O[C@@H]2C[C@H]3O[C@@H](n4cnc5c(N)ncnc54)[C@H](OC)[C@H]3O[C@@]2(O)[C@@H](O)[C@@H]1O`, the results for the EC50 in the data set with Cryptosporidium parvum [1], in the data set with HCT-8 and with Cryptosporidium parvum [2] were 11 µM, over 25 µM and 8.8 µM, respectively. Also, the CC50 at 72 h in data set [3] and in data set [4] was over 40 µM each time.
As for `COc1ccc(C[C@H](N)C(=O)N[C@H]2[C@@H](O)[C@H](n3cnc4c(N(C)C)ncnc43)O[C@@H]2CO)cc1` [PUROMYCIN], the values for the EC50 in the data set on Cryptosporidium parvum [1], with HCT-8 and with Cryptosporidium parvum [2] were 0.6 µM, 6.1 to 7 µM and 0.55 µM, respectively. The results for the CC50 at 72 h in data set [3] and in data set [4] were 0.42 µM and 0.83 µM, respectively.
As to `CC(=O)Oc1ccccc1C(=O)Nc1ncc([N+](=O)[O-])s1` [NITAZOXANIDE], the results for the EC50 in the data set on Cryptosporidium parvum [1], with HCT-8 and in the data set with Cryptosporidium parvum [2] were 2.3 µM, over 25 µM and 2.9 µM, respectively. Besides, the half-maximal cytotoxic concentration (CC50) at 72 h in data set [3] and in data set [4] was over 40 µM each time.
On to `C/C=C(\CO)C(=O)O[C@@H]1[C@@H](C(=O)OC)O[C@@H]2C[C@H]3O[C@@H](n4cnc5c(N)ncnc54)[C@H](OC)[C@H]3O[C@@]2(O)[C@@H]1O`, for which the figures for the concentration for a half-maximal effect (EC50) with Cryptosporidium parvum [1], with HCT-8 and with Cryptosporidium parvum [2] were 0.17 µM, 0.14 to 0.18 µM and 0.15 µM, respectively. Besides, the CC50 at 72 h in data set [3] is over 40 µM; in data set [4], 24 µM.
In the case of `COC(=O)[C@H]1O[C@@H]2C[C@H]3O[C@@H](n4cnc5c(N)ncnc54)[C@H](O)[C@H]3O[C@@]2(O)[C@@H](O)[C@@H]1O`, the EC50 is 24 µM in the data set on Cryptosporidium parvum [1], over 25 µM in the data set on HCT-8 and 18 µM in the data set with Cryptosporidium parvum [2]. The CC50 at 72 h in data set [3] and in data set [4] was over 40 µM each time.
Regarding `C/C=C(\C)C(=O)O[C@H]1[C@H](O)[C@@H](C(=O)OC)O[C@@H]2C[C@H]3O[C@@H](n4cnc5c(N)ncnc54)[C@H](O)[C@H]3O[C@]21O`, the EC50 was 2.7 µM in the data set with Cryptosporidium parvum [1], over 25 µM in the data set with HCT-8 and 2.8 µM with Cryptosporidium parvum [2]. The CC50 at 72 h in data set [3] and in data set [4] was over 40 µM in each case.
With `COC(=O)[C@H]1O[C@@H]2C[C@H]3O[C@@H](n4cnc5c(N)ncnc54)[C@H](OC)[C@H]3O[C@@]2(O)[C@H](O)[C@@H]1O`, the 50% effective concentration (EC50) in the data set with Cryptosporidium parvum [1], in the data set with HCT-8 and in the data set on Cryptosporidium parvum [2] was over 25 µM each time. The 50% cytotoxic concentration (CC50) at 72 h in data set [3] and in data set [4] was over 40 µM throughout.
As for `C/C=C(\CO)C(=O)O[C@H]1[C@H](O)[C@@H](C(=O)OC)O[C@@H]2C[C@H]3O[C@@H](n4cnc5c(N)ncnc54)[C@H](OC)[C@H]3O[C@]21O`, the results for the EC50 in the data set on Cryptosporidium parvum [1], in the data set on HCT-8 and with Cryptosporidium parvum [2] were 16 µM, over 25 µM and 21 µM, respectively. Besides, the half-maximal cytotoxic concentration (CC50) at 72 h in data set [3] and in data set [4] was over 40 µM throughout.

For the origin of these results see ChEMBL document CHEMBL4251668, “Herbicidins from Streptomyces sp. CB01388 Showing Anti- Cryptosporidium Activity” (J Nat Prod, 2018).
